The structures appear in SMILES notation. In brackets after ≈: the same amount, converted by molar mass.

Series [1] in a line: Minimum toxic concentration against influenza A virus, in MDCK cells from dog kidney. Format: ADME, cell-based, Canis lupus familiaris. Conditions: read-out: MTC50. In outline: (§1)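 MDCK dog kidney cells infected with influenza A. MIC50 is the lowest concentration giving a 50% drop in virus yield. MTC50 is the lowest concentration toxic to 50% of cells. Selectivity index is MTC50 divided by MIC50, in µg/mL terms. Amantadine hydrochloride served as the reference.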

For series [2], the system named is Vero. Put plainly: Minimum inhibitory concentration against African swine fever virus, in vero monkey kidney cells. The settings on record: Chlorocebus sabaeus. Format: functional.
Series [3] can be described thus: Ratio of MIC50 to MTC50 against HSV-2. Format: functional.
For series [4], the system named is MDCK. Put plainly: Minimum inhibitory concentration against influenza A virus, in MDCK cells from dog kidney. Format: functional. Conditions: Canis lupus familiaris. The procedure, abridged:
as §1

The nature of series [5]: Minimum toxic concentration against herpes simplex virus 2, in vero monkey kidney cells. Format: ADME, cell-based. Conditions: chlorocebus sabaeus, read-out: MTC50.
The nature of series [6]: […] against African Swine Fever Virus. Format: functional.
Series [7] relates to Vero. Put plainly: Minimum inhibitory concentration against herpes simplex virus 2, in vero monkey kidney cells. The settings on record: Chlorocebus sabaeus. The series is classed as functional.
Series [8] can be described thus: Minimum toxic concentration against African swine fever virus, in vero monkey kidney cells. Format: ADME, cell-based. The settings on record: chlorocebus sabaeus, read-out: MTC50.

Regarding `CCNC12CCC(C1)C(C)(C)C2C` (stereo not drawn), the MCC stood at 100 µg/mL in series [1], 300 µg/mL in series [5] and 300 µg/mL in series [8]. Besides, the MIC50 in series [2] was 30 µg/mL (≈ 165 µM); in series [4] it was 0.1 µg/mL (≈ 0.552 µM); in series [7], 75 µg/mL (≈ 414 µM). The Selectivity index worked out at 4 in series [3] and 10 in series [6].
Take `CC1C2CCC(N)(C2)C1(C)C` (stereo not drawn): the MCC worked out at 50 µg/mL in series [1], 200 µg/mL in series [5] and 200 µg/mL in series [8]. Also, the MIC50 in series [2] was 25 µg/mL (≈ 163 µM); in series [4], 5 µg/mL (≈ 32.6 µM); in series [7], 25 µg/mL (≈ 163 µM). Besides, the Selectivity index in series [3] and in series [6] was 8 throughout.
Turning to `C=C1C2CCC(NCC)(C2)C1(C)C` (stereo not drawn), the MCC amounted to 100 µg/mL in series [1], 400 µg/mL in series [5] and 400 µg/mL in series [8]. Besides, the MIC50 is 30 µg/mL (≈ 167 µM) in series [2], 0.1 µg/mL (≈ 0.558 µM) in series [4] and 100 µg/mL (≈ 558 µM) in series [7]. In addition, the Selectivity index is 4 in series [3] and 13 in series [6].
In the case of `CCNC12CCC(C1)C(C)C2(C)C` (stereo not drawn), the MCC was 100 µg/mL in series [1], 300 µg/mL in series [5] and 300 µg/mL in series [8]. The MIC50 in series [2] was 25 µg/mL (≈ 138 µM); in series [4] it was less than 10 µg/mL; in series [7], 25 µg/mL (≈ 138 µM). Moreover, the Selectivity index in series [3] and in series [6] was 12 in each case.
With `Cl.NC12CC3CC(CC(C3)C1)C2` [AMANTADINE HYDROCHLORIDE], the MCC in series [1] came to 300 µg/mL. In series [4], this compound registered an MIC50 of 0.5 µg/mL.
On to `CC1C2(N)CCC(C2)C1(C)C` (stereo not drawn), for which the results for the MIC50 in series [2] and in series [7] were 30 µg/mL (≈ 196 µM) and 50 µg/mL (≈ 326 µM), respectively. Besides, the Selectivity index came to 6 in series [3] and 10 in series [6]. The MCC in series [5] and in series [8] was 300 µg/mL in each case.
For the compound `C=C1C2(NCC)CCC(C2)C1(C)C` (stereo not drawn), the MCC in series [1] was found to be 200 µg/mL; in series [5], 300 µg/mL; in series [8], 300 µg/mL. For the same compound, the MIC50 in series [2] stood at 100 µg/mL (≈ 558 µM); in series [4] it was 5 µg/mL (≈ 27.9 µM); in series [7], 300 µg/mL (≈ 1670 µM). Moreover, the Selectivity index in series [3] stood at 1; in series [6] it was 3.

The values are drawn from ChEMBL document CHEMBL1128182, “Synthesis of substituted 1-norbornylamines with antiviral activity” (J Med Chem, 1995).
